Data taken from ChEMBL document CHEMBL1126281, “Synthesis and dopaminergic activity of some 3-(1,2,3,6-tetrahydro-1-pyridylalkyl)indoles. A novel conformational model to explain structure-activity relationships” (J Med Chem, 1992).
pIC50, pKi: −log10 of the molar value.

Assays:
D(2) dopamine receptor [1] = molecular target: T1, D(2) dopamine receptor (Rattus norvegicus, UniProt P61169); test: Evaluated for its ability to displace tritiated receptor ligand in rat striatal membranes 3[H]spiperone, a dopamine antagonist; assay type: functional, cell membranes, Striatum, Membrane
T1 sequence (P61169 whole entry): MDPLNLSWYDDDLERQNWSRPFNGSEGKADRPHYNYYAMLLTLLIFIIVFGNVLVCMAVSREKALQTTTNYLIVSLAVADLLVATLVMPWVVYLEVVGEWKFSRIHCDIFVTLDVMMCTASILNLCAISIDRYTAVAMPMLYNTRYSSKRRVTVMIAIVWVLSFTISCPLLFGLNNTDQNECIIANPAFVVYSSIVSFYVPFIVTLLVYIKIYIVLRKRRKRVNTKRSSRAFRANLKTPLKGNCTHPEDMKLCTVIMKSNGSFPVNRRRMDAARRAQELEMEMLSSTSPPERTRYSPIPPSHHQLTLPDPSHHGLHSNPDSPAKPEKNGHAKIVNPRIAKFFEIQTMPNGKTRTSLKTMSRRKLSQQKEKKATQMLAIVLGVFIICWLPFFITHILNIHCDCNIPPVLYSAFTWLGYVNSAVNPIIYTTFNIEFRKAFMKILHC

D(2) dopamine receptor [2] = molecular target: T1, D(2) dopamine receptor; test: Evaluated for its ability to displace tritiated receptor ligand in rat striatal membranes [3H]ADTN, a dopamine agonist; assay type: functional, cell membranes, Striatum, Membrane
Rattus norvegicus [3] = test: Evaluated in vivo for its ability to induce contralateral rotational behavior in rats with unilateral, 6-hydroxy DA induced lesions of the substantia nigra at 3 mg/kg dosage orally; assay type: functional; conditions: route oral
Outline: (§1)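 Rats given a unilateral 6-hydroxydopamine injection into the substantia nigra (8 μg per rat) at least 1 month earlier. Drug was given orally or subcutaneously and contralateral turns were recorded. Totals are cumulative at 1 h or 2 h after dosing, reported as means ± SEM with n = 3-6 rats.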

D(2) dopamine receptor [4] = molecular target: T1, D(2) dopamine receptor; test: Compound was evaluated for its ability to displace tritiated receptor ligand in rat striatal membranes [3H]ADTN, a dopamine agonist; assay type: functional, cell membranes, Striatum, Membrane
Rattus norvegicus [5] = test: Compound was evaluated for increase striatal acetyl choline (AcCh) concentration in intact rat administered subcutaneously.; assay type: functional; conditions: sc
Rattus norvegicus [6] = test: Compound was evaluated for D2 dopaminergic activity measured as total contralateral turns expressed as mean after 1 hr at a dose of 0.1 mg/kg administered subcutaneously; assay type: functional; conditions: route subcutaneous; outline: as §1
Rattus norvegicus [7] = test: Compound was evaluated for D2 dopaminergic activity measured as total contralateral turns expressed as mean after 1 hr at a dose of 0.3 mg/kg administered subcutaneously; assay type: functional; conditions: route subcutaneous; outline: as §1
Rattus norvegicus [8] = test: Compound was evaluated for D2 dopaminergic activity measured as total contralateral turns expressed as mean after 1 hr at a dose of 0.3 mg/kg peroral administration.; assay type: functional; conditions: route oral; outline: as §1
Rattus norvegicus [9] = test: Compound was evaluated for D2 dopaminergic activity measured as total contralateral turns expressed as mean after 1 hr at a dose of 1 mg/kg peroral administration; assay type: functional; conditions: route oral; outline: as §1
Rattus norvegicus [10] = test: Compound was evaluated for D2 dopaminergic activity measured as total contralateral turns expressed as mean after 1 hr at a dose of 3 mg/kg peroral administration.; assay type: functional; conditions: route oral; outline: as §1
Rattus norvegicus [11] = test: Compound was evaluated for D2 dopaminergic activity measured as total contralateral turns expressed as mean after 2 hr at a dose of 0.1 mg/kg administered subcutaneously; assay type: functional; conditions: route subcutaneous; outline: as §1
Rattus norvegicus [12] = test: Compound was evaluated for D2 dopaminergic activity measured as total contralateral turns expressed as mean after 2 hr at a dose of 0.3 mg/kg administered subcutaneously; assay type: functional; conditions: route subcutaneous; outline: as §1
Rattus norvegicus [13] = test: Compound was evaluated for D2 dopaminergic activity measured as total contralateral turns expressed as mean after 2 hr at a dose of 0.3 mg/kg peroral administration.; assay type: functional; conditions: route oral; outline: as §1
Rattus norvegicus [14] = test: Compound was evaluated for D2 dopaminergic activity measured as total contralateral turns expressed as mean after 2 hr at a dose of 1 mg/kg peroral administration; assay type: functional; conditions: route oral; outline: as §1
Rattus norvegicus [15] = test: Compound was evaluated for D2 dopaminergic activity measured as total contralateral turns expressed as mean after 2 hr at a dose of 3 mg/kg peroral administration.; assay type: functional; conditions: route oral; outline: as §1
Rattus norvegicus [16] = test: Compound was evaluated for D2 dopaminergic activity measured as total contralateral turns after 1 hr at a dose of 0.03 mg/kg administered subcutaneously.; assay type: functional; conditions: route subcutaneous; outline: as §1
D(2) dopamine receptor [17] = molecular target: T1, D(2) dopamine receptor; test: Compound was evaluated for its ability to displace tritiated receptor ligand in rat striatal membranes 3[H]spiperone, a dopamine antagonist; assay type: functional, cell membranes, Striatum, Membrane
Outline: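 Rat striatal membranes (0.3–1.0 mg protein/mL) with 0.1 nmol/l [³H]spiperone in 50 mmol Tris/HCl, pH 7.7, plus 0.1% ascorbic acid. Incubated 15 min at 37 °C, stopped by rapid filtration and three ice-cold washes. Nonspecific binding was defined with 1 μmol/L (+)-butaclamol. Values are means ± SD of 2-4 independent determinations, with triplicates per concentration.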

Rattus norvegicus [18] = test: compound was evaluated for increase striatal acetyl choline (AcCh) concentration in intact rat administered subcutaneously.; assay type: functional; conditions: sc
Rattus norvegicus [19] = test: Compound was evaluated for D2 dopaminergic activity measured as total contralateral turns after 2 hr at a dose of 0.3 mg/kg peroral administration.; assay type: functional; conditions: route oral; outline: as §1
Rattus norvegicus [20] = test: Compound was evaluated for D2 dopaminergic activity measured as total contralateral turns after 2 hr at a dose of 1 mg/kg peroral administration.; assay type: functional; conditions: route oral; outline: as §1
Rattus norvegicus [21] = test: Compound was evaluated for D2 dopaminergic activity measured as total contralateral turns after 2 hr at a dose of 3 mg/kg peroral administration.; assay type: functional; conditions: route oral; outline: as §1
Rattus norvegicus [22] = test: Compound was evaluated for D2 dopaminergic activity measured as total contralateral turns after 1 hr at a dose of 0.1 mg/kg administered subcutaneously.; assay type: functional; conditions: route subcutaneous; outline: as §1
Rattus norvegicus [23] = test: Compound was evaluated for D2 dopaminergic activity measured as total contralateral turns after 1 hr at a dose of 0.1 mg/kg peroral administration.; assay type: functional; conditions: route oral; outline: as §1
Rattus norvegicus [24] = test: Compound was evaluated for D2 dopaminergic activity measured as total contralateral turns after 1 hr at a dose of 0.3 mg/kg peroral administration.; assay type: functional; conditions: route oral; outline: as §1
Rattus norvegicus [25] = test: Compound was evaluated for D2 dopaminergic activity measured as total contralateral turns after 1 hr at a dose of 1 mg/kg peroral administration.; assay type: functional; conditions: route oral; outline: as §1
Rattus norvegicus [26] = test: Compound was evaluated for D2 dopaminergic activity measured as total contralateral turns after 1 hr at a dose of 3 mg/kg peroral administration.; assay type: functional; conditions: route oral; outline: as §1
Rattus norvegicus [27] = test: Compound was evaluated for D2 dopaminergic activity measured as total contralateral turns after 2 hr at a dose of 0.03 mg/kg administered subcutaneously.; assay type: functional; conditions: route subcutaneous; outline: as §1
Rattus norvegicus [28] = test: Compound was evaluated for D2 dopaminergic activity measured as total contralateral turns after 2 hr at a dose of 0.1 mg/kg administered subcutaneously.; assay type: functional; conditions: route subcutaneous; outline: as §1
Rattus norvegicus [29] = test: Compound was evaluated for D2 dopaminergic activity measured as total contralateral turns after 2 hr at a dose of 0.1 mg/kg peroral administration.; assay type: functional; conditions: route oral; outline: as §1

| SMILES | pIC50 (D(2) dopamine receptor [1]) | pKi (D(2) dopamine receptor [2]) | Turns/first hour (Rattus norvegicus [3]) | other results |
| --- | --- | --- | --- | --- |
| C1=C(c2ccccc2)CCN(CCc2c[nH]c3ccccc23)C1 | 7.00 | 7.09 | <50 |  |
| COc1ccc2[nH]cc(CCCCN3CC=C(c4ccccc4)CC3)c2c1 | 7.70 | 8.36 | 504 |  |
| Clc1ccc(C2=CCN(CCCCc3c[nH]c4ccccc34)CC2)cc1 | 7.00 | 7.34 | 100 |  |
| Oc1ccc2c(CCCCN3CC=C(c4ccccc4)CC3)c[nH]c2c1 | 8.10 | 8.60 | 786 |  |
| C1=CCN(CCCCc2c[nH]c3ccccc23)CC1 | < 6.00 | < 6.00 | <100 |  |
| C1=C(c2ccccc2)CCN(CCCCCCc2c[nH]c3ccccc23)C1 | 7.40 | 8.37 | <100 |  |
| COc1ccc2c(CCCCN3CC=C(c4ccccc4)CC3)c[nH]c2c1 | 8.05 | 8.74 | 792 |  |
| Cn1cc(CCCCN2CC=C(c3ccccc3)CC2)c2ccccc21 | 7.00 | 7.82 | 121 |  |
| Clc1ccccc1C1=CCN(CCCCc2c[nH]c3ccccc23)CC1 | 7.00 | 7.68 | <50 |  |
| C1=C(c2ccccc2)CCN(CCCc2c[nH]c3ccccc23)C1 | 7.30 | 7.92 | ~250 |  |
| Fc1ccccc1C1=CCN(CCCCc2c[nH]c3ccccc23)CC1 | 7.70 | 8.40 | 186 |  |
| Clc1ccc2[nH]cc(CCCCN3CC=C(c4ccccc4)CC3)c2c1 | 7.30 | 8.51 | <50 |  |
| Fc1ccc2[nH]cc(CCCCN3CC=C(c4ccccc4)CC3)c2c1 | 8.00 | 8.80 | 552 |  |
| Cc1[nH]c2ccccc2c1CCCCN1CC=C(c2ccccc2)CC1 | 7.30 | 8.27 | 318 |  |
| COc1ccc(C2=CCN(CCCCc3c[nH]c4ccccc34)CC2)cc1 | 6.15 | 7.39 | <50 |  |
| C1=C(c2ccccc2)CCN(CCCCCc2c[nH]c3ccccc23)C1 | 7.22 | 7.89 | <50 |  |
| C1=C(c2ccccc2)CCN(CCCCc2c[nH]c3ccccc23)C1 | 6.98 |  | 864 | pKi (D(2) dopamine receptor [4]): 8.19; ED50 (Rattus norvegicus [5]): > 3 mg/kg; Turns (Rattus norvegicus [6]): 44; Turns (Rattus norvegicus [7]): 422; Turns (Rattus norvegicus [8]): 99; Turns (Rattus norvegicus [9]): 201; Turns (Rattus norvegicus [10]): 825; Turns (Rattus norvegicus [11]): 68; Turns (Rattus norvegicus [12]): 936; Turns (Rattus norvegicus [13]): 236; Turns (Rattus norvegicus [14]): 412; Turns (Rattus norvegicus [15]): 1731 |
| c1ccc(C2CCN(CCCCc3c[nH]c4ccccc34)CC2)cc1 | < 7.00 | < 7.00 | <50 |  |
| Fc1ccc(C2=CCN(CCCCc3c[nH]c4ccccc34)CC2)cc1 | 7.05 | 7.82 | <100 |  |
| CN1CCc2cccc3c2[C@H]1Cc1ccc(O)c(O)c1-3 [APOMORPHINE] |  |  |  | ED50 (Rattus norvegicus [5]): 0.28 mg/kg; Turns (Rattus norvegicus [16]): 1268 |
| Oc1ccc2[nH]cc(CCCCN3CC=C(c4ccccc4)CC3)c2c1 [ROXINDOLE] |  | 9.06 | 948 | pIC50 (D(2) dopamine receptor [17]): 8.23; ED50 (Rattus norvegicus [18]): > 30 mg/kg; Turns (Rattus norvegicus [19]): 534; Turns (Rattus norvegicus [20]): 1694; Turns (Rattus norvegicus [21]): 2010; Turns (Rattus norvegicus [22]): 1132; Turns (Rattus norvegicus [23]): 251; Turns (Rattus norvegicus [24]): 397; Turns (Rattus norvegicus [25]): 830; Turns (Rattus norvegicus [26]): 926; Turns (Rattus norvegicus [27]): 718; Turns (Rattus norvegicus [28]): 2246; Turns (Rattus norvegicus [29]): 287; Turns (Rattus norvegicus [16]): 399 |
